Results from different studies.
Protocols differ between the studies behind these lines.
Target: Serine/threonine-protein kinase MARK2 (MARK2, Homo sapiens, UniProt Q7KZI7)

Cc1cc(NC(=O)c2cccc3cc(-c4cccc5[nH]nc(N)c45)ccc23)ccc1F — activity vs control (enzyme activity; inhibitor; 0.1 µM): 94%
O=C1Nc2ccc(Cl)cc2C1=Cc1cc(Cl)c(O)c(Cl)c1 — remaining signal (cell-free assay; 0.5 µM): 79.7%
NS(=O)(=O)c1ccc(CNc2nc(Nc3cccc(NC(=O)N4CCCC4)c3)ncc2C2CC2)cc1 — remaining activity (enzyme activity; inhibitor; radiometric; 1 µM): 93%
COc1cccc2c(NCc3ccccc3)nc(-n3c(N)nc4ccccc43)nc12 — inhibition (target engagement in cells; inhibitor; chemoproteomics; 20 mM): -7.2%
O=C(NCCCNc1ccnc(Nc2cccc(NC(=O)N3CCCC3)c2)n1)C1CCC1 — remaining activity (enzyme activity; inhibitor; radiometric; 1 µM): 82%
Cn1nc(C(=O)NCc2ccc(C(=O)O)cc2)cc1-c1ccc2[nH]ccc2c1 — remaining binding (cell-free assay; competition with immobilised ligand; 0.1 µM): 100%
Brc1cnc(Nc2cccc(CN3CCOCC3)c2)nc1NCCc1c[nH]cn1 — remaining activity (enzyme activity; inhibitor; radiometric; 1 µM): 5%
CC1=C(C#N)C(c2ccc3c(c2)c(NC(=O)c2ccccc2C)nn3C)C(C#N)=C(C)N1 — remaining binding (cell-free assay; competition with immobilised ligand; 1 µM): 99%
FC(F)(F)Oc1cccc(-c2cnc3ccc(-c4ccncc4)nn23)c1 — activity vs control (enzyme activity; inhibitor; radiometric; 5 µM): 99%
COc1cc2ncnc(Nc3ccc(Oc4ccccc4)cc3C)c2cc1OC — inhibition (enzyme activity; inhibitor; 1 µM): 7%
CC(=O)N1CCC(c2ccc(C(=O)NC3=NCCN3)cc2C(F)(F)F)CC1 — remaining binding (cell-free assay; competition with immobilised ligand; 1 µM): 100%
N#CCCc1ccc2c(c1)-c1[nH]c3ccc([N+](=O)[O-])cc3c1CC(=O)N2 — remaining signal (cell-free assay; 0.5 µM): 65.5%
CO[C@H]1CC[C@H](CNc2ccc(S(=O)(=O)NC(=O)c3ccc(N4CCN(CC5=C(c6ccc(Cl)cc6)CC(C)(C)CC5)CC4)cc3Oc3cnc4[nH]ccc4c3)cc2[N+](=O)[O-])CC1 — remaining binding (cell-free assay; competition with immobilised ligand; 1 µM): 100%
O=C(NCCCNc1nc(Nc2cccc(CN3CCOCC3)c2)ncc1C1CC1)C1CCC1 — remaining activity (enzyme activity; inhibitor; radiometric; 1 µM): 4%
Cc1c(C(=O)O)cc(-c2ccc(C3CCNCC3)cc2)c2ccc(-c3ccc(C(F)(F)F)cc3)cc12 — remaining binding (binding; competition with immobilised ligand; 1 µM): 100%
CNC(=O)c1cc(Oc2ccc(NC(=O)Nc3ccc(Cl)c(C(F)(F)F)c3)cc2)ccn1 — inhibition (enzyme activity; inhibitor; 0.3 µM): 28%
Cc1cc(-n2nc(Cc3cc(F)cc(C(F)(F)F)c3)nc2C)ccc1C(N)=O — remaining binding (cell-free assay; competition with immobilised ligand; 1 µM): 89%
NS(=O)(=O)c1ccc(CNc2ccnc(Nc3cccc(CN4CCOCC4)c3)n2)cc1 — remaining activity (enzyme activity; inhibitor; radiometric; 1 µM): 102%
